For eleven molecules, Kd and Drug uptake results are on record in ChEMBL document CHEMBL1153736, “Application of ring-closing metathesis macrocyclization to the development of Tsg101-binding antagonists” (Bioorg Med Chem Lett, 2010).

Numbered stars: 1 amine (or outer) side, 2 acyl side, 3 side chain; on linkers, the order of the positions; unused ones are H or OH. Bridge positions count the residues as written; N and C are the ends. Square brackets hold non-standard residues; d marks the D form. Peptide text beside a SMILES is read from it. * marks the point of attachment. Fluorescein(5-NHCS) = O=C1OC2(c3ccc(O)cc3Oc3cc(O)ccc32)c2cc(NC(=S)*)ccc21; Gly(N-but-3-enyl) = O=C(CN(CCC=[*:3])[*:1])[*:2]; X3 = O=C(CN(CCCCCCC=[*:3])[*:1])[*:2]; X5 = O=C(CN(CCCCCC=[*:3])[*:1])[*:2]; X4 = O=C(CN(CCCCC=[*:3])[*:1])[*:2]; X2 = O=C(CN(CC=[*:3])[*:1])[*:2]; NAllylGly = C=CCNCC(=O)O; Ava = NCCCCC(=O)O

The first data set addresses T1, Tumor susceptibility gene 101 protein (Homo sapiens, UniProt Q99816).
T1 sequence (Q99816 whole entry): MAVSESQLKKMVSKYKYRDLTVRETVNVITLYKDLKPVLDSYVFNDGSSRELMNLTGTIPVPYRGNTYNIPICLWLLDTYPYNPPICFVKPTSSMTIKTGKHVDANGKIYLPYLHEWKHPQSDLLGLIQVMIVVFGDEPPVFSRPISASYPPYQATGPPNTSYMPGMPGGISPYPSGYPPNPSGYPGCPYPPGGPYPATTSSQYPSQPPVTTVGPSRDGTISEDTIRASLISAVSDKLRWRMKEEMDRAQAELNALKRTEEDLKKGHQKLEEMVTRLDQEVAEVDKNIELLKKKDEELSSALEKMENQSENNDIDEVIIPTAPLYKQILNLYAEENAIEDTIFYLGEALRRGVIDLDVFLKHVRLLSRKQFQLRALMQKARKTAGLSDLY
Kind of data set: Binding affinity to ubiquitin E2 variant domain of human Tsg101 by fluorescent anisotropy.
Conditions: not given
What is called Kd is a measure of binding affinity in units of concentration. Lower therefore signals a tighter complex. For the molecule `C[C@@H]1NC(=O)[C@H]([C@@H](C)O)NC(=O)[C@@H]2CCCN2C(=O)CN(C(=O)[C@@H]2CCCN2C(=O)CCCCNC(=S)Nc2ccc3c(c2)C2(OC3=O)c3ccc(O)cc3Oc3cc(O)ccc32)CCCC/C=C/CN(CC(=O)N[C@@H](CCC(=O)O)C(N)=O)C(=O)[C@@H]2CCCN2C(=O)[C@@H]2CCCN2C1=O` ({Fluorescein(5-NHCS)-Ava}-P[X4]PTAPP[X2]E-NH2; staple (E) 2-8), the Kd was more than 500 µM.

For the molecule `C[C@@H]1NC(=O)[C@H]([C@@H](C)O)NC(=O)[C@@H]2CCCN2C(=O)CN(C(=O)[C@@H]2CCCN2C(=O)CCCCNC(=S)Nc2ccc3c(c2)C2(OC3=O)c3ccc(O)cc3Oc3cc(O)ccc32)CCCCC/C=C\CN(CC(=O)N[C@@H](CCC(=O)O)C(N)=O)C(=O)[C@@H]2CCCN2C(=O)[C@@H]2CCCN2C1=O` ({Fluorescein(5-NHCS)-Ava}-P[X5]PTAPP[X2]E-NH2; staple (Z) 2-8), the Kd is more than 500 µM.

`C[C@@H]1NC(=O)[C@H]([C@@H](C)O)NC(=O)[C@@H]2CCCN2C(=O)[C@H](CCC(=O)O)NC(=O)CN(C(=O)CCCCNC(=S)Nc2ccc3c(c2)C2(OC3=O)c3ccc(O)cc3Oc3cc(O)ccc32)CCC/C=C\CCCCCCN(CC(N)=O)C(=O)[C@H](CCC(=O)O)NC(=O)[C@@H]2CCCN2C(=O)[C@@H]2CCCN2C1=O` had a dissociation constant Kd of 106 µM.

Molecule `C[C@@H]1NC(=O)[C@H]([C@@H](C)O)NC(=O)[C@@H]2CCCN2C(=O)CN(C(=O)[C@@H]2CCCN2C(=O)CCCCNC(=S)Nc2ccc3c(c2)C2(OC3=O)c3ccc(O)cc3Oc3cc(O)ccc32)CC/C=C\CN(CC(=O)N[C@@H](CCC(=O)O)C(N)=O)C(=O)[C@@H]2CCCN2C(=O)[C@@H]2CCCN2C1=O` ({Fluorescein(5-NHCS)-Ava}-P[Gly(N-but-3-enyl)]PTAPP[X2]E-NH2; staple (Z) 2-8) gave a Kd of 171 µM.

For `C[C@@H]1NC(=O)[C@H]([C@@H](C)O)NC(=O)[C@@H]2CCCN2C(=O)[C@H](CCC(=O)O)NC(=O)CN(C(=O)CCCCNC(=S)Nc2ccc3c(c2)C2(OC3=O)c3ccc(O)cc3Oc3cc(O)ccc32)CCC=CCN(CC(N)=O)C(=O)[C@H](CCC(=O)O)NC(=O)[C@@H]2CCCN2C(=O)[C@@H]2CCCN2C1=O`, the Kd was more than 500 µM.

In turn, `C[C@@H]1NC(=O)[C@H]([C@@H](C)O)NC(=O)[C@@H]2CCCN2C(=O)CN(C(=O)[C@@H]2CCCN2C(=O)CCCCNC(=S)Nc2ccc3c(c2)C2(OC3=O)c3ccc(O)cc3Oc3cc(O)ccc32)CCCCC=CCN(CC(N)=O)C(=O)[C@H](CCC(=O)O)NC(=O)[C@@H]2CCCN2C(=O)[C@@H]2CCCN2C1=O` registered a dissociation constant Kd of 108 µM.

Take `C=CCN(CC(=O)N1CCC[C@H]1C(=O)N[C@H](C(=O)N[C@@H](C)C(=O)N1CCC[C@H]1C(=O)N1CCC[C@H]1C(=O)N(CC=C)CC(=O)N[C@@H](CCC(=O)O)C(N)=O)[C@@H](C)O)C(=O)[C@@H]1CCCN1C(=O)CCCCNC(=S)Nc1ccc2c(c1)C1(OC2=O)c2ccc(O)cc2Oc2cc(O)ccc21` ({Fluorescein(5-NHCS)-Ava}-P[NAllylGly]PTAPP[NAllylGly]E-NH2): the affinity, expressed as Kd, was 590 µM.

`C[C@@H]1NC(=O)[C@H]([C@@H](C)O)NC(=O)[C@@H]2CCCN2C(=O)[C@H](CCC(=O)O)NC(=O)CN(C(=O)CCCCNC(=S)Nc2ccc3c(c2)C2(OC3=O)c3ccc(O)cc3Oc3cc(O)ccc32)CCC/C=C\CN(CC(N)=O)C(=O)[C@H](CCC(=O)O)NC(=O)[C@@H]2CCCN2C(=O)[C@@H]2CCCN2C1=O` came in with a Kd of more than 500 µM.

In turn, `C[C@@H]1NC(=O)[C@H]([C@@H](C)O)NC(=O)[C@@H]2CCCN2C(=O)[C@H](CCC(=O)O)NC(=O)CN(C(=O)CCCCNC(=S)Nc2ccc3c(c2)C2(OC3=O)c3ccc(O)cc3Oc3cc(O)ccc32)C/C=C\CCCCCCN(CC(=O)N[C@@H](CCC(=O)O)C(N)=O)C(=O)[C@@H]2CCCN2C(=O)[C@@H]2CCCN2C1=O` ({Fluorescein(5-NHCS)-Ava}-[X2]EPTAPP[X3]E-NH2; staple (Z) 1-8) showed a Kd of more than 500 µM.

The molecule `C[C@@H]1NC(=O)[C@H]([C@@H](C)O)NC(=O)[C@@H]2CCCN2C(=O)[C@H](CCC(=O)O)NC(=O)CN(C(=O)CCCCNC(=S)Nc2ccc3c(c2)C2(OC3=O)c3ccc(O)cc3Oc3cc(O)ccc32)CCCC/C=C\CN(CC(N)=O)C(=O)[C@H](CCC(=O)O)NC(=O)[C@@H]2CCCN2C(=O)[C@@H]2CCCN2C1=O` displayed a dissociation constant Kd of more than 500 µM.

`C[C@@H]1NC(=O)[C@H]([C@@H](C)O)NC(=O)[C@@H]2CCCN2C(=O)[C@H](CCC(=O)O)NC(=O)CN(C(=O)CCCCNC(=S)Nc2ccc3c(c2)C2(OC3=O)c3ccc(O)cc3Oc3cc(O)ccc32)CCCCC/C=C\CN(CC(N)=O)C(=O)[C@H](CCC(=O)O)NC(=O)[C@@H]2CCCN2C(=O)[C@@H]2CCCN2C1=O` showed a Kd of more than 500 µM.

In the next data set the test system is HeLa. Kind of data set: Cellular uptake in human HeLa cells assessed as fluorescence intensity by FACS analysis relative to control. Type of data set: ADME, cell-based. Particulars: in the assay text read “fluorescence microscopy” for “FACS analysis”. The gist of the method:
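Uptake of FITC-tagged peptide-peptoid hybrids was measured by fluorescence microscopy. The value is the average fluorescence intensity of treated cells, quantified from at least 20 cells taken from 4–6 fields, each field holding about 5 cells.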
Take `C=CCN(CC(=O)N1CCC[C@H]1C(=O)N[C@H](C(=O)N[C@@H](C)C(=O)N1CCC[C@H]1C(=O)N1CCC[C@H]1C(=O)N(CC=C)CC(=O)N[C@@H](CCC(=O)O)C(N)=O)[C@@H](C)O)C(=O)[C@@H]1CCCN1C(=O)CCCCNC(=S)Nc1ccc2c(c1)C1(OC2=O)c2ccc(O)cc2Oc2cc(O)ccc21` ({Fluorescein(5-NHCS)-Ava}-P[NAllylGly]PTAPP[NAllylGly]E-NH2): the Drug uptake is listed as 74%.
